# In ChEMBL document CHEMBL4049439, “Synthesis and Characterization of Tetrahydropyran-Based Bacterial Topoisomerase Inhibitors with Antibacterial Activity against Gram-Negative Bacteria” (J Med Chem, 2017):
# Key:
# [1] = Cardiotoxicity against human induced pluripotent stem cell-derived cardiomyocytes assessed as total drug concentration causing effect on spontaneous rhythm after 5 to 60 mins by Fluo-4 dye based fluorescence assay; type: toxicity; conditions: cardiac muscle cell
# Outline: (§1)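 Spontaneous beating rhythm of human iPSC-derived cardiomyocytes monitored. Reported value is the lowest active concentration, free or total. Free/total conversion corrected for 20% serum in the test solution.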
# Rattus norvegicus [2] = assay: Dose normalized unbound AUC in Wistar rat at 1 mg/kg, iv by LC-MS/MS analysis; type: ADME, organism-based; conditions: in vivo
# Outline: (§2)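 Rats dosed iv at 10 mg/kg or 1 mg/kg. Dose-normalized AUC (μg·h/(mL·dose)) and its unbound counterpart derived via fraction unbound. Clearance, unbound clearance, Vdss and half-life also derived.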
# Cavia porcellus [3] = assay: (§3) Cardiotoxicity in Dunkin-Hartley guinea pig assessed as free plasma concentration causing effect on heart rate administered as iv at 3 mg/kg for first 20 mins of infusion followed by 10 mg/kg for second 20 mins of infusion followed by 30 mg/kg for third 20 mins of infusion by LC-MS/MS analysis; type: toxicity, organism-based; conditions: in vivo
# Outline: (§4)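 Anesthetized guinea pigs received 3, 10 and 30 mg/kg iv over three consecutive 20 min periods. MAP, HR and ECG intervals (PR, QRS, RR, QT) recorded continuously. Blood drawn at the end of each period for drug levels. Value is the lowest plasma concentration differing from vehicle-treated animals. Free level uses unbound fraction from rapid equilibrium dialysis of guinea pig plasma.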
# Cavia porcellus [4] = assay: Cardiotoxicity in Dunkin-Hartley guinea pig assessed as free plasma concentration causing effect on PR interval administered as iv at 3 mg/kg for first 20 mins of infusion followed by 10 mg/kg for second 20 mins of infusion followed by 30 mg/kg for third 20 mins of infusion by LC-MS/MS analysis; type: toxicity, organism-based; conditions: in vivo; outline: as §4
# Cavia porcellus [5] = assay: as §3, with “mean arterial pressure” for “heart rate”; type: toxicity, organism-based; conditions: in vivo; outline: as §4
# [6] = Inhibition of wild-type Acinetobacter baumannii DNA gyrase supercoiling activity using relaxed pBR322 DNA as substrate by ethidium bromide based agarose gel electrophoresis
# [7] = Volume of distribution at steady state in Wistar rat at 1 mg/kg, iv by LC-MS/MS analysis; type: ADME, organism-based; conditions: in vivo, read-out: Vdss
# Outline: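 Rats received a single intravenous dose of 10 or 1 mg/kg depending on the compound. Clearance, unbound clearance, Vdss, terminal half-life and dose-normalized AUC were derived from plasma exposure, with unbound fraction (fu) reported for this species.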
# Acinetobacter baumannii = assay: Antibacterial activity against fluoroquinolone-resistant Acinetobacter baumannii T6474 by CLSI broth microdilution method; type: functional
# [8] = Terminal half-life in Wistar rat at 1 mg/kg, iv by LC-MS/MS analysis; type: ADME, organism-based; conditions: in vivo, read-out: beta t1/2 (converted); outline: as §2
# [9] = Inhibition of wild-type Pseudomonas aeruginosa DNA topoisomerase-4 mediated supercoiled pBR322 DNA relaxation by ethidium bromide based agarose gel electrophoresis
# [10] = Inhibition of wild-type Pseudomonas aeruginosa DNA gyrase supercoiling activity using relaxed pBR322 DNA as substrate by ethidium bromide based agarose gel electrophoresis
# [11] = Lipophilicity, log D of the compound at pH 7.4; type: physicochemical; conditions: buffer
# [12] = Fraction unbound in Wistar rat plasma at 1 mg/kg, iv by rapid equilibrium dialysis; type: ADME, organism-based; outline: as §2
# [13] = Cardiotoxicity against human induced pluripotent stem cell-derived cardiomyocytes assessed as free drug concentration causing inhibition of spontaneous rhythm after 5 to 60 mins by Fluo-4 dye based fluorescence assay; type: toxicity; conditions: cardiac muscle cell; outline: as §1
# [14] = Fraction unbound in Dunkin-Hartley guinea pig plasma administered as iv at 3 mg/kg for first 20 mins of infusion followed by 10 mg/kg for second 20 mins of infusion followed by 30 mg/kg for third 20 mins of infusion by rapid equilibrium dialysis; type: ADME, organism-based, Cavia porcellus
# [15] = Inhibition of wild-type Acinetobacter baumannii DNA topoisomerase-4 mediated supercoiled pBR322 DNA relaxation by ethidium bromide based agarose gel electrophoresis
# Rattus norvegicus [16] = assay: Unbound clearance in Wistar rat at 1 mg/kg, iv by LC-MS/MS analysis; type: ADME, organism-based; conditions: in vivo; outline: as §2
# Cavia porcellus [17] = assay: Cardiotoxicity in Dunkin-Hartley guinea pig assessed as free plasma concentration causing effect on QRS interval administered as iv at 3 mg/kg for first 20 mins of infusion followed by 10 mg/kg for second 20 mins of infusion followed by 30 mg/kg for third 20 mins of infusion by LC-MS/MS analysis; type: toxicity, organism-based; conditions: in vivo; outline: as §4
# [18] = Inhibition of wild-type Escherichia coli DNA topoisomerase-4 mediated supercoiled pBR322 DNA relaxation by ethidium bromide based agarose gel electrophoresis
# [19] = Clearance in Wistar rat at 1 mg/kg, iv by LC-MS/MS analysis; type: ADME, organism-based; conditions: in vivo; outline: as §2
# Pseudomonas aeruginosa = assay: Antibacterial activity against Pseudomonas aeruginosa ATCC 27853 by CLSI broth microdilution method; type: functional
# Staphylococcus aureus = assay: Antibacterial activity against Staphylococcus aureus ATCC 29213 by CLSI broth microdilution method; type: functional
# [20] = Inhibition of wild-type Escherichia coli DNA gyrase supercoiling activity using relaxed pBR322 DNA as substrate by ethidium bromide based agarose gel electrophoresis
# hERG (KCNH2) [21] = target: T1, hERG (KCNH2) (Homo sapiens, UniProt Q12809); assay: Inhibition of human ERG assessed as reduction of K+ current at 30 uM
# T1 sequence (Q12809 whole entry): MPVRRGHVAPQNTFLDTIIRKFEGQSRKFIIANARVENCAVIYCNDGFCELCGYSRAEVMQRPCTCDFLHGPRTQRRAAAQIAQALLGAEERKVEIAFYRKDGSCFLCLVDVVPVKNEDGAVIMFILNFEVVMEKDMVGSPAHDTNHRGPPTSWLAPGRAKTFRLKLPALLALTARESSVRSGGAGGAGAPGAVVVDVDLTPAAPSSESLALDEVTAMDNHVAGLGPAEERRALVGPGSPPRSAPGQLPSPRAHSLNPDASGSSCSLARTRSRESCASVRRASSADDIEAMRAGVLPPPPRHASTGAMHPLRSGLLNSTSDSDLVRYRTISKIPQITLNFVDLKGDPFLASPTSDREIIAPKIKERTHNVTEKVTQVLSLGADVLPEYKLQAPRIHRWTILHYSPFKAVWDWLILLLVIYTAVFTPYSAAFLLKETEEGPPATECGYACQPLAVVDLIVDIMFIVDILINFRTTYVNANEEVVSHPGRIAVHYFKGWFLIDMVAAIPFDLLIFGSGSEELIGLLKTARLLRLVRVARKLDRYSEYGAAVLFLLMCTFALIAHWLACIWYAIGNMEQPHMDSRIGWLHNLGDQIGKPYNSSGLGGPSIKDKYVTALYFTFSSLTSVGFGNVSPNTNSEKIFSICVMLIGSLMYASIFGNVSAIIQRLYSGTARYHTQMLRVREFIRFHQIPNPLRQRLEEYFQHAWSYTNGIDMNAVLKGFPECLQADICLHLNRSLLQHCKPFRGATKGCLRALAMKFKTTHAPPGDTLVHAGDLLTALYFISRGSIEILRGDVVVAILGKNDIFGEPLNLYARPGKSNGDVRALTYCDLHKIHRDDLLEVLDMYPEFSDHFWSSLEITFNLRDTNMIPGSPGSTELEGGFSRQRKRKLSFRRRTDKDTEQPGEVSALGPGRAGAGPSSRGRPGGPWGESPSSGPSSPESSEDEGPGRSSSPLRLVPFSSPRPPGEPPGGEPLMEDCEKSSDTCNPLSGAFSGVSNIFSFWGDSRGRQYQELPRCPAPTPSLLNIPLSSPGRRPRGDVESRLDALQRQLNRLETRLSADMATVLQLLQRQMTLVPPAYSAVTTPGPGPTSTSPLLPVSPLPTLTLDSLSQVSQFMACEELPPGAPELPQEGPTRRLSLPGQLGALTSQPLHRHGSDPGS
# Outline: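 hERG K+ channel current reduction measured at 30 μM compound concentration.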
# [22] = target: Voltage-gated inwardly rectifying potassium channel KCNH2 (Homo sapiens, UniProt Q12809); assay: (§5) Inhibition of human ERG assessed as reduction of K+ current
# Sequence of Voltage-gated inwardly rectifying potassium channel KCNH2 (Q12809 whole entry): as above
# hERG (KCNH2) [23] = target: T1, hERG (KCNH2); assay: as §5; conditions: human
# Escherichia coli = assay: Antibacterial activity against wild-type Escherichia coli ATCC 25922 by CLSI broth microdilution method; type: functional
# Cavia porcellus [24] = assay: Cardiotoxicity in Dunkin-Hartley guinea pig assessed as free plasma concentration causing effect on QT interval administered as iv at 3 mg/kg for first 20 mins of infusion followed by 10 mg/kg for second 20 mins of infusion followed by 30 mg/kg for third 20 mins of infusion by LC-MS/MS analysis; type: toxicity, organism-based; conditions: in vivo; outline: as §4
# Rattus norvegicus [25] = assay: Dose normalized AUC in Wistar rat at 1 mg/kg, iv by LC-MS/MS analysis; type: ADME, organism-based; conditions: in vivo
structure (smiles),measurement,setting,value
COc1ccc2ccc(=O)n(C[C@H](O)[C@@H]3CC[C@@H](NCc4ccc5c(n4)NC(=O)CO5)CO3)c2n1,Drug uptake,[1],1.4 µM
same,fAUC/dose,Rattus norvegicus [2],63 µg·h/mL
same,Cp(f),Cavia porcellus [3],6 µM
same,Cp(f),Cavia porcellus [4],> 21 µM
same,Cp(f),Cavia porcellus [5],21 µM
same,IC50,[6],125 nM
same,Vd,[7],2.5 L/kg
same,MIC,Acinetobacter baumannii,≤ 0.03 µg/mL
same,half-life,[8],1 h
same,IC50,[9],30 nM
same,IC50,[10],125 nM
same,logD,[11],2
same,fraction unbound,[12],0.167
same,Drug uptake(free),[13],0.86 µM
same,fraction unbound at 20 min,[14],0.43
same,IC50,[15],125 nM
same,CL free,Rattus norvegicus [16],263 mL/min/kg
same,Cp(f),Cavia porcellus [17],21 µM
same,IC50,[18],30 nM
same,clearance,[19],44 mL/min/kg
same,MIC,Pseudomonas aeruginosa,8 µg/mL
same,MIC,Staphylococcus aureus,≤ 0.03 µg/mL
same,IC50,[20],125 nM
same,inhibition at 30 µM,hERG (KCNH2) [21],71%
same,IC50,[22],15000 nM
same,IC20,hERG (KCNH2) [23],3700 nM
same,MIC,Escherichia coli,0.5 µg/mL
same,Cp(f),Cavia porcellus [24],1.5 µM
same,AUC/dose,Rattus norvegicus [25],378 ng·h/mL
